The values below come from ChEMBL document CHEMBL5653624 (Biochem Pharmacol, 2016).

Series [1] is described as follows: Cytotoxicity against HBE cells assessed as reduction in cell viability at 2 uM measured after 20 hrs by MTS assay. Type of series: toxicity, cell-based. The note with it: human. In short, it runs like this: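 MTS viability assay. RAW 264.7 cells seeded at 25,000 cells/cm2; HBE and hASM cells at 70% confluency and serum-starved for 24 h. Exposure for 20 h with LPS/IFNγ stimulation. MTS reagent added for 1 h at 37 °C in the dark, absorbance read at 490 nm. LPS/IFNγ-stimulated cells without inhibitor set at 100%.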

Series [2] has as its system RAW264.7. Briefly: Antiinflammatory activity in mouse RAW264.7 cells assessed as effect on LPS/IFNgamma-induced IL-10 gene expression at 1 uM preincubated for 20 hrs followed by LPS/IFNgamma stimulation and measured after 4 hrs by RT-qPCR analysis. Type of series: functional, cell-based. The note with it: time 24.0 hrs. In short, it runs like this:
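RAW 264.7 macrophages in DMEM/10% FBS received 1 μM RGFP966 for 20 h, with LPS/IFNγ for the last 4 h. Washed with cold DPBS, total RNA isolated, integrity checked by 28S/18S. RT-qPCR by comparative Ct (2−ΔΔCt), fold change versus LPS/IFNγ control. Mean ± SD of 3–5 independent experiments.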

The subject of series [3] is HBE. Briefly: Antiinflammatory activity in HBE cells assessed as effect on LPS/IFNgamma-induced IL-1beta gene expression at 2 uM […] by RT-qPCR analysis. In kind it is functional, cell-based. The note with it: Homo sapiens. Put shortly:
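HBE cells (passage 73–103) or immortalized hASM cells (2–3 donors, passage 27–35), serum-starved. Then 2 μM RGFP966 for 20 h, with LPS/IFNγ for the last 4 h. Total RNA isolated; RT-qPCR by 2−ΔΔCt, fold change versus LPS/IFNγ control. Mean ± SD of 3–5 independent experiments.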

The subject of series [4] is Lung. In words: Antiinflammatory activity in C57bl/6 mouse precision-cut lung slices assessed as down regulation of LPS/IFNgamma-induced IL-12b gene expression at 1 to 10 uM preincubated for 20 hrs followed by LPS/IFNgamma stimulation and measured after 4 hrs by RT-qPCR analysis. In kind it is functional, tissue-based. The note with it: dose 1-10 µM, time 24.0 hrs. In short, it runs like this:
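PCLS, 250 μm thick, cut from agarose-filled lungs of male C57bl/6 mice (24–28 g, 8–10 weeks). Three slices per well at 37 °C, 5% CO2. Slices received RGFP966 at 1 and 10 μM final for 20 h, with 10 ng/ml LPS and 10 ng/ml IFNγ stimulation. RNA isolated; RT-qPCR fold change versus LPS/IFNγ control by 2−ΔΔCt. Mean ± SD, n = 3–5.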

Series [5] deals with T1, Histone deacetylase 3 (Mus musculus) (UniProt O88895).
T1 sequence (whole entry): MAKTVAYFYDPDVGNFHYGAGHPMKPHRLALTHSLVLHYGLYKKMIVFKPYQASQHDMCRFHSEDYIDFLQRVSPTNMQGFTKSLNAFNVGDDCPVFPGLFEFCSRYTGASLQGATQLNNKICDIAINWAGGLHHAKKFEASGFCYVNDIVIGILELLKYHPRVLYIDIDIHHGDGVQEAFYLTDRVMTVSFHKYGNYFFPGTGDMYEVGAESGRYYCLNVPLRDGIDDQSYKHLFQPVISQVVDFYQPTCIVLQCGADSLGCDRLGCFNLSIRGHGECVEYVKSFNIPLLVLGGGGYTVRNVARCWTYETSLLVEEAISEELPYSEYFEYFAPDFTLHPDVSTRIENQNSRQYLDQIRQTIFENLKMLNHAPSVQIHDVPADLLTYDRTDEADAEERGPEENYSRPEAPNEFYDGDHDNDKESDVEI
In words: Inhibition of HDAC3 in mouse RAW264.7 cells assessed as effect on histone H4 peptide (GKGGKGLGKGGAKR) acetylation measured after 20 hrs by LC-MS/MS analysis. In kind it is cell-based. Put shortly: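 Histones from RAW 264.7 (20 h treatment) run on 15% SDS-PAGE (7 μg), Coomassie-stained H3/H4 bands excised, destained, and chemically acetylated with acetic anhydride-d6 in 1 M ammonium bicarbonate; endogenous lysine acetylation ratio derived by mass spectrometry from deuterated versus non-deuterated acetyl mass difference.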

The target of series [6] is T1, Histone deacetylase 3 (Mus musculus). Briefly: Inhibition of HDAC3 in mouse RAW264.7 cells assessed as effect on LPS/IFNgamma-induced NF-kappaB p65 nuclear translocation preincubated for 20 hrs followed by LPS/IFNgamma stimulation and measured after 1 hr by immunofluorescence microscopy. In kind it is cell-based. Put shortly:
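RAW 264.7 seeded at 20,000 cells/cm2, 1 μM inhibitor 20 h then 1 h LPS/IFNγ; fixed 4% formaldehyde, permeabilized 0.25% Triton X-100, blocked 5% BSA; rabbit anti-p65 (1:250, 2 h 4 °C) with AlexaFluor488 secondary, Hoechst nuclei; confocal imaging at identical settings; 3 independent experiments.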

The target is the same in series [7]. In words: Inhibition of HDAC3 in mouse RAW264.7 cells assessed as effect on LPS/IFNgamma-induced NF-kappaB p65 nuclear translocation preincubated for 20 hrs followed by LPS/IFNgamma stimulation and measured after 1 hr by Western blot analysis. Type of series: cell-based. In short, it runs like this: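 After 20 h inhibitor then 1 h LPS/IFNγ, RAW 264.7 cells fractionated into nuclear and cytosolic parts and immunoblotted for NF-κB p65; PARP-1 and β-actin as internal controls; densitometry as fold change versus LPS/IFNγ-treated control; 4 independent experiments, mean ± SD.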

Series [8] has as its system RAW264.7. In words: Antiinflammatory activity in LPS/IFNgamma-stimulated mouse RAW264.7 cells assessed as effect on HDAC1 mRNA expression preincubated for 20 hrs followed by LPS/IFNgamma stimulation and measured after 4 hrs by RT-qPCR analysis. Type of series: functional, cell-based. The note with it: time 24.0 hrs.
In series [9] the test system is RAW264.7. In words: Antiinflammatory activity in LPS/IFNgamma-stimulated mouse RAW264.7 cells assessed as reduction in HDAC2 expression preincubated for 20 hrs followed by LPS/IFNgamma stimulation and measured after 4 hrs by Western blot analysis. In kind it is functional, cell-based. The note with it: time 24.0 hrs. In short, it runs like this:
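RAW 264.7 cells were LPS/IFNγ-stimulated after inhibitor exposure, then lysed in Hepes/Triton buffer containing DTT, butyrate and protease inhibitors, freeze-thawed and cleared. Immunoblot with milk blocking and overnight primary antibody at 4 °C. Densitometry normalized to β-actin, LPS/IFNγ control set at 100%. Mean ± SD of 4 independent experiments.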

The test system of series [10] is Lung. Briefly: Antiinflammatory activity in C57bl/6 mouse precision-cut lung slices assessed as effect on LPS/IFNgamma-induced HDAC2 expression at 1 to 10 uM preincubated for 20 hrs followed by LPS/IFNgamma stimulation and measured after 4 hrs by Western blot analysis. The note with it: dose 1-10 µM, time 24.0 hrs. In kind it is functional, tissue-based.
Series [11] has as its system Lung. Briefly: Antiinflammatory activity in C57bl/6 mouse precision-cut lung slices assessed as upregulation of LPS/IFNgamma-induced IkappaBalpha gene expression at 1 to 10 uM preincubated for 20 hrs followed by LPS/IFNgamma stimulation and measured after 4 hrs by RT-qPCR analysis. Type of series: functional, tissue-based. The note with it: dose 1-10 µM, time 24.0 hrs.

For series [12], the target named is T1, Histone deacetylase 3 (Mus musculus). Briefly: Effect on HDAC3 nuclear localization in LPS/IFNgamma-stimulated mouse RAW264.7 cells preincubated for 20 hrs followed by LPS/IFNgamma stimulation and measured after 1 hr by Western blot analysis. In kind it is cell-based. In short, it runs like this:
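RAW 264.7 cells treated for 20 h, then 1 h LPS/IFNγ, and fractionated into nuclear and cytosolic parts. Fractions immunoblotted, with PARP-1 and β-actin as internal controls. Densitometry with vehicle control set at 100%. Mean ± SD of 3–4 independent experiments.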

SMILES strings stand for the structures. Active and inactive are the calls of the source. No cut-off for these calls is given here.

On to `Nc1cc(F)ccc1NC(=O)/C=C/c1cnn(C/C=C/c2ccccc2)c1`, for which, in [1], the Activity entry is reported as “Non-Toxic”. The outcome in [2], in [3], in series [8], in series [10] and in series [12] was inactive. Further, the outcome in series [4], in series [9] and in [11] was Active. Also, the inhibition result in [5], in series [6] and in [7] was “inactive” each time.
